# Experimental data published in publication PMC3079392 (The Biochemical journal, 2008).
# Entries after “also recorded” stand apart in the source; their conditions may differ. Like-named read-outs stand apart in the source and are kept apart here.
# Experiments:
# 110δ = conditions: cited from earlier work
# [1] = test system: PKB/Akt (S473) and S6 (S235,236) phosphorylation; test: Western blot of PI3K signaling; format: cell-based; conditions: for Temporal inhibition of PKB/Akt and S6 phosphorylation: 1 μM, 1, 6 and 24 h
# [2] = cited from earlier work
# [3] = test system: phospho-PKB/Akt (Ser-473); test: Western blot of phospho-PKB/Akt; format: cell-based; conditions: 1 h; for Increase in PKB phosphorylation induced by siRNA to PTEN: MDA-MB-231 cells with PTEN siRNA, 1 μM; for Inhibition of PKB/Akt phosphorylation: MDA-MB-468 and BT549 cells (PTEN mutant), 0.5, 1 and 10 μM
# phospho-S6 (Ser-235,236) = test: Western blot of phospho-S6; format: cell-based; conditions: 1 h
# In short: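 Cells in 6-well plates (80% confluence) exposed to test compound at 0.5, 1 or 10 μM for 1 h, then scraped into NP40 lysis buffer with phosphatase and protease inhibitors. Detected by HRP secondary and ECL; bands quantified densitometrically.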
# phospho-S6 = test: Phospho-S6 immunofluorescence, Cellomics arrayscan; format: cell-based; conditions: 1 μM; for S6 phosphorylation following treatment: Hs578t cells, up to 24 h; for Inhibition of S6 phosphorylation by immunofluorescence: 1 h
# In short: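 Cells in 96-well plates; SKBr3 treated 18 h after plating with 1 μM test compound for 1 or 24 h, Hs578t for 24 h. Fixed in 4% paraformaldehyde 15 min, permeabilized in 0.2% Triton X-100 5 min, then blocked in 1% BSA 20 min. Anti-phospho-S6 1 h, fluorescent secondary 1 h, Hoechst. Cytoplasmic intensity (Hoechst-defined nuclear ring) measured on Cellomics ArrayScan, averaged over 200 cells; secondary-only control.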
# breast cancer cell lines [4] = test: Cell number by counting Hoechst-stained nuclei; format: cell-based
# In short: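 Cells plated in 96-well dishes; test compound added the next day, with medium and fresh compound replaced every 24 h, for 48 h (or 1 μM for 24, 48 and 72 h). Cells then fixed and permeabilized, and nuclei stained with Hoechst. Nuclei counted on a Cellomics ArrayScan reader.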
# breast cancer cell lines [5] = test: Flow cytometry DNA content; format: cell-based; conditions: for Effects on DNA content: MCF10A, BT474, MDA-MB-231 and MDA-MB-468 cells; for Sub-G1 population (less than 2n DNA content): SKBR3 cells, 24 h
# In short: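 Cells in 6-well plates (80% confluence) treated with test compound: SKBr3 at several concentrations for 24 h; others at 1 μM for 24, 48 or 72 h with fresh compound every 24 h. Adherent plus floating cells pooled and fixed in 70% ethanol. Stained with propidium iodide 10 μg/ml plus RNase A 0.1 mg/ml; 10,000 cells analysed by flow cytometry. Sub-G1 scored as <2n DNA content.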
# breast cancer cell lines [6] = test: Flow cytometry DNA content with nocodazole protocol; format: cell-based
# p110α/p85α = conditions: read-out: In-vitro IC50 p110α/p85α; cited from earlier work
# p110δ/p85α = conditions: read-out: In-vitro IC50 p110δ/p85α; cited from earlier work
# [7] = MDA-MB-231 cells, 0.5, 1 and 10 μM
# [8] = mutant Ras cell lines MDA-MB-231 and Hs578t, 1 μM PI3K inhibitor, 100 nM rapamycin, nocodazole protocol
# [9] = MCF10A, BT474, SKBR3, BT20, T47D, MCF7 and HS578t, 0.5, 1 and 10 μM, 1 h
# [10] = MDA-MB-468 cells, 0.5 and 1 μM, 48 h
# [11] = five other cell lines, 0.5 and 1 μM, 48 h
# [12] = MDA-MB-468 cells (PTEN mutant), 1 μM, nocodazole 70 ng/ml
structure (smiles),measurement,setting,value
Cc1ccccc1-n1c(Cn2cnc3c(N)ncnc32)nc2cccc(C)c2c1=O [IC87114],Selectivity for 110δ vs. all other PI3K family members,110δ,> 100 fold
O=c1cc(N2CCOCC2)oc2c(-c3ccccc3)cccc12 [LY294002],Inhibition of PI3K signaling,[1]; all cell lines examined,effective at inhibiting PI3K signaling in all cell lines examined
same,Toxicity when administered systemically in vivo,[2]; in vivo,toxic when administered systemically in vivo
Oc1cccc(-c2nc(N3CCOCC3)c3oc4ncccc4c3n2)c1 [PI-103],Increase in PKB phosphorylation induced by siRNA to PTEN,[3],abrogated
same,Inhibition of S6 phosphorylation,"phospho-S6 (Ser-235,236); [7]",still sensitive
same,Inhibition of PKB/Akt and S6 phosphorylation,[1],equipotent; also recorded: more potent than PIK-75
same,S6 phosphorylation following treatment,phospho-S6,remained inhibited
same,Inhibition of S6 phosphorylation by immunofluorescence,phospho-S6; SKBr3 cells,inhibit S6 phosphorylation
same,Effect on cell number,"breast cancer cell lines [4]; BT549 and Hs578t cells, 1 μM",resistant to cell number decreases
same,Effects on DNA content,"breast cancer cell lines [5]; 1 μM, 24, 48 and 72 h","Neither PI-103, TGX-286 or PIK-108 showed strong effects"
same,Sub-G1 population (less than 2n DNA content),breast cancer cell lines [5],did not induce such an effect
same,G1 arrest,"breast cancer cell lines [6]; BT474 and MCF10A cells, 1 μM, nocodazole 70 ng/ml",induced a G1 arrest
same,G1 arrest,"breast cancer cell lines [6]; MDA-MB-231 and MDA-MB-468 cells, 1 μM, nocodazole 70 ng/ml",not in MDA-MB-231 cells or in MDA-MB-468 cells
same,G1 arrest,breast cancer cell lines [6]; [8],marked insensitivity
Cc1ccc([N+](=O)[O-])cc1S(=O)(=O)N(C)/N=C/c1cnc2ccc(Br)cn12 [PIK-75],Inhibition of S6 phosphorylation,"phospho-S6 (Ser-235,236); [7]",still sensitive
same,Temporal inhibition of PKB/Akt and S6 phosphorylation,[1]; BT549 cells,transient inhibition
same,Inhibition of PKB/Akt and S6 phosphorylation,[1]; [9],equipotent
same,Temporal inhibition of PKB/Akt and S6 phosphorylation,"[1]; T47D, MCF10A, BT20 cells",sustained
same,S6 phosphorylation following treatment,phospho-S6,rapidly recovered to untreated levels
same,Duration of inhibition of S6 phosphorylation by immunofluorescence,"phospho-S6; SKBr3 cells, 1 and 24 h",sustained
same,Inhibition of S6 phosphorylation by immunofluorescence,phospho-S6; SKBr3 cells,inhibit S6 phosphorylation
same,Effect on cell number,"breast cancer cell lines [4]; Hs578t cells, 48 h of treatment",strongly inhibited cell number
same,Loss of cell number,"breast cancer cell lines [4]; eight cell lines, 1 μM, 24, 48 and 72 h",greatest ability to induce loss of cell number
same,Sub-G1 population,"breast cancer cell lines [5]; BT474 (rapid), MCF10A and MDA-MB-468 (delayed), 1 μM, 24, 48 and 72 h",induced a large sub-G1 population
same,DNA content,"breast cancer cell lines [5]; MDA-MB-231 cells, 1 μM, 24, 48 and 72 h",strong accumulation of cells with a 4n DNA content
same,Sub-G1 population (less than 2n DNA content),breast cancer cell lines [5],induced a significant sub-G1 population
Cc1cc([C@H](C)Nc2ccccc2)c2oc(N3CCOCC3)cc(=O)c2c1 [PIK-108],Increase in PKB phosphorylation induced by siRNA to PTEN,[3],abrogated
same,Inhibition of PKB/Akt phosphorylation,[3],able to inhibit the phosphorylation of PKB/Akt
same,Inhibition of PKB/Akt and S6 phosphorylation,[1]; [9],ineffective
same,Inhibition of S6 phosphorylation by immunofluorescence,phospho-S6; SKBr3 cells,only a minimal inhibition
same,Effect on cell number,breast cancer cell lines [4]; BT549 cells,did not exhibit these responses to cell number
same,Effect on cell number,breast cancer cell lines [4]; [10],dose-dependent reduction in cell number
same,Effect on cell number,breast cancer cell lines [4]; [11],broadly unaffected
same,Effects on DNA content,"breast cancer cell lines [5]; 1 μM, 24, 48 and 72 h","Neither PI-103, TGX-286 or PIK-108 showed strong effects"
same,G1 arrest,breast cancer cell lines [6]; [12],G1 arrest was uniquely observed; also recorded: partial G1 arrest
Cc1cc(C(C)Nc2ccccc2)c2oc(-c3ccncc3)cc(=O)c2c1 (stereo not shown) [TGX-286],Inhibition of PKB/Akt phosphorylation,[3],able to inhibit the phosphorylation of PKB/Akt
same,Inhibition of PKB/Akt and S6 phosphorylation,[1]; [9],ineffective
same,Inhibition of S6 phosphorylation by immunofluorescence,phospho-S6; SKBr3 cells,only a minimal inhibition
same,Effect on cell number,breast cancer cell lines [4]; BT549 cells,did not exhibit these responses to cell number
same,Effect on cell number,breast cancer cell lines [4]; [10],dose-dependent reduction in cell number
same,Effect on cell number,breast cancer cell lines [4]; [11],broadly unaffected
same,Effects on DNA content,"breast cancer cell lines [5]; 1 μM, 24, 48 and 72 h","Neither PI-103, TGX-286 or PIK-108 showed strong effects"
same,G1 arrest,breast cancer cell lines [6]; [12],G1 arrest was uniquely observed
N#CC(=C(/N)Sc1ccccc1N)/C(C#N)=C(/N)Sc1ccccc1N [U0126],G1 arrest,"breast cancer cell lines [6]; all cell lines examined, 10 μM U0126, nocodazole protocol",caused a G1 arrest in all cell lines examined
Cc1ccc(-c2c(C(=O)CF)n(CCCO)c3ncnc(N)c23)cc1 [fmk],Effect on cell cycle arrest,breast cancer cell lines [6]; MDA-MB-231 cells (Fig. 5C),not sufficient to cause any effect on cell cycle arrest
CO[C@H]1C[C@@H]2CC[C@@H](C)[C@@](O)(O2)C(=O)C(=O)N2CCCC[C@H]2C(=O)O[C@H]([C@H](C)C[C@@H]2CC[C@@H](O)[C@H](OC)C2)CC(=O)[C@H](C)/C=C(\C)[C@@H](O)[C@@H](OC)C(=O)[C@H](C)C[C@H](C)/C=C/C=C/C=C/1C [rapamycin],Inhibition of S6 phosphorylation,"phospho-S6 (Ser-235,236); WT Ras cell lines BT-474 and BT20",sufficient to fully inhibit S6 phosphorylation
same,Inhibition of S6 phosphorylation,"phospho-S6 (Ser-235,236); mutant Ras MDA-MD-231 cell line",residual phosphorylation of S6
same,G1 arrest,"breast cancer cell lines [6]; all cells expressing WT Ras, 100 nM rapamycin, nocodazole protocol",caused a G1 arrest (to varying degrees)
same,G1 arrest,breast cancer cell lines [6]; [8],ineffective at causing a G1 arrest
COC[C@H]1OC(=O)c2coc3c2[C@@]1(C)C1=C(C3=O)[C@@H]2CCC(=O)[C@@]2(C)C[C@H]1OC(C)=O [wortmannin],Toxicity when administered systemically in vivo,[2],toxic when administered systemically in vivo
